From ChEMBL document CHEMBL1153726, “Synthesis and anticancer activity of sclerophytin-inspired hydroisobenzofurans” (Bioorg Med Chem Lett, 2009)

Legend:
Assay type in all cases: functional
LOX IMVI [1] = test: Growth inhibition of human LOXIMVI cells after 96 hrs by MTT assay
In short: (§1)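 Run in the NCI 60 human tumour cell line panel as a five-dose assay. GI50 and LC50 were reported for each cell line.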

LOX IMVI [2] = test: Growth inhibition of human LOXIMVI cells at 10 uM after 96 hrs by MTT assay; parameters: scale not given: the % may be the effect or the level left
SNB-19 = test: Growth inhibition of human SNB19 cells at 1 nM after 96 hrs by MTT assay; parameters: scale not given: the % may be the effect or the level left
MCF7 [3] = test: Growth inhibition of human MCF7 cells at 10 uM after 96 hrs by MTT assay; parameters: scale not given: the % may be the effect or the level left
NCI-H522 [4] = test: Growth inhibition of human NCI-H522 cells at 10 uM after 96 hrs by MTT assay; parameters: scale not given: the % may be the effect or the level left
U-251 [5] = test: Growth inhibition of human U251 cells at 1 uM after 96 hrs by MTT assay; parameters: scale not given: the % may be the effect or the level left
OVCAR-8 = test: Growth inhibition of human OVCAR8 cells at 1 uM after 96 hrs by MTT assay; parameters: scale not given: the % may be the effect or the level left
HCT-15 [6] = test: Growth inhibition of human HCT15 cells at 10 nM after 96 hrs by MTT assay; parameters: scale not given: the % may be the effect or the level left
MCF7 [7] = test: Growth inhibition of human MCF7 cells after 96 hrs by MTT assay; conditions: MCF7, 96 h; in short: as §1
TK-10 [8] = test: Growth inhibition of human TK10 cells after 96 hrs by MTT assay; conditions: TK-10, 96 h
In short: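 Tested in the NCI 60-cell-line panel in five-dose format; GI50 and LC50 values reported for each cell line.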

SF-539 [9] = test: Growth inhibition of human SF539 cells at 1 nM after 96 hrs by MTT assay; parameters: scale not given: the % may be the effect or the level left
UO-31 [10] = test: Growth inhibition of human UO31 cells at 1 uM after 96 hrs by MTT assay; parameters: scale not given: the % may be the effect or the level left
[11] = Growth inhibition of human Hs 578T cells at 100 nM after 96 hrs by MTT assay; parameters: scale not given: the % may be the effect or the level left
CAKI-1 = test: Growth inhibition of human Caki1 cells at 1 nM after 96 hrs by MTT assay; parameters: scale not given: the % may be the effect or the level left
BT-549 = test: Growth inhibition of human BT549 cells at 10 uM after 96 hrs by MTT assay; parameters: scale not given: the % may be the effect or the level left
NCI-H23 [12] = test: Growth inhibition of human NCI-H23 cells at 1 uM after 96 hrs by MTT assay; parameters: scale not given: the % may be the effect or the level left
RXF 393 = test: Growth inhibition of human RXF393 cells at 1 nM after 96 hrs by MTT assay; parameters: scale not given: the % may be the effect or the level left
MDA-MB-468 = test: Growth inhibition of human MDA-MB-468 cells at 1 nM after 96 hrs by MTT assay; parameters: scale not given: the % may be the effect or the level left
NCI/ADR-RES = test: Growth inhibition of human NCI/ADR-RES cells at 10 uM after 96 hrs by MTT assay; parameters: scale not given: the % may be the effect or the level left
NCI-H522 [13] = test: Growth inhibition of human NCI-H522 cells after 96 hrs by MTT assay; conditions: NCI-H522, 96 h; in short: as §1
HCT-15 [14] = test: Growth inhibition of human HCT15 cells after 96 hrs by MTT assay; conditions: HCT-15, 96 h; in short: as §1
HT-29 = test: Growth inhibition of human HT-29 cells at 1 nM after 96 hrs by MTT assay; parameters: scale not given: the % may be the effect or the level left
SN12C = test: Growth inhibition of human SN12C cells at 1 nM after 96 hrs by MTT assay; parameters: scale not given: the % may be the effect or the level left
MDA-MB-231 [15] = test: Growth inhibition of human MDA-MB-231 cells at 1 uM after 96 hrs by MTT assay; parameters: scale not given: the % may be the effect or the level left
LOX IMVI [16] = test: Growth inhibition of human LOXIMVI cells at 10 nM after 96 hrs by MTT assay; parameters: scale not given: the % may be the effect or the level left
NCI-H226 [17] = test: Growth inhibition of human NCI-H226 cells after 96 hrs by MTT assay; conditions: NCI-H226, 96 h; in short: as §1
MDA-MB-231 [18] = test: Growth inhibition of human MDA-MB-231 cells at 10 nM after 96 hrs by MTT assay; parameters: scale not given: the % may be the effect or the level left
SF-539 [19] = test: Growth inhibition of human SF539 cells at 1 uM after 96 hrs by MTT assay; parameters: scale not given: the % may be the effect or the level left
COLO 205 = test: Growth inhibition of human COLO205 cells at 100 nM after 96 hrs by MTT assay; parameters: scale not given: the % may be the effect or the level left
K562 = test: Growth inhibition of human K562 cells at 1 uM after 96 hrs by MTT assay; parameters: scale not given: the % may be the effect or the level left
U-251 [20] = test: Growth inhibition of human U251 cells at 10 nM after 96 hrs by MTT assay; parameters: scale not given: the % may be the effect or the level left
TK-10 [21] = test: Growth inhibition of human TK10 cells at 10 uM after 96 hrs by MTT assay; parameters: scale not given: the % may be the effect or the level left
ACHN = test: Growth inhibition of human ACHN cells at 1 nM after 96 hrs by MTT assay; parameters: scale not given: the % may be the effect or the level left
SF-268 = test: Growth inhibition of human SF268 cells at 100 nM after 96 hrs by MTT assay; parameters: scale not given: the % may be the effect or the level left
T47D = test: Growth inhibition of human T47D cells at 100 nM after 96 hrs by MTT assay; parameters: scale not given: the % may be the effect or the level left
NCI-H23 [22] = test: Growth inhibition of human NCI-H23 cells at 100 nM after 96 hrs by MTT assay; parameters: scale not given: the % may be the effect or the level left
NCI-H226 [23] = test: Growth inhibition of human NCI-H226 cells at 10 uM after 96 hrs by MTT assay; parameters: scale not given: the % may be the effect or the level left
U-251 [24] = test: Growth inhibition of human U251 cells at 100 nM after 96 hrs by MTT assay; parameters: scale not given: the % may be the effect or the level left
OVCAR-3 = test: Growth inhibition of human OVCAR-3 cells at 10 nM after 96 hrs by MTT assay; parameters: scale not given: the % may be the effect or the level left
SK-OV-3 = test: Growth inhibition of human SKOV3 cells at 10 nM after 96 hrs by MTT assay; parameters: scale not given: the % may be the effect or the level left
OVCAR-5 = test: Growth inhibition of human OVCAR5 cells at 10 nM after 96 hrs by MTT assay; parameters: scale not given: the % may be the effect or the level left
UO-31 [25] = test: Growth inhibition of human UO31 cells at 1 nM after 96 hrs by MTT assay; parameters: scale not given: the % may be the effect or the level left
DU-145 = test: Growth inhibition of human DU145 cells at 1 uM after 96 hrs by MTT assay; parameters: scale not given: the % may be the effect or the level left
[26] = read-out: LC50 (the source's name)
[27] = read-out: Log10GI50 (converted)
[28] = read-out: Log10LC50 (converted)

SMILES: C=C(C)[C@H]1CC=C(C)C2=CO[C@@H](c3ccccc3F)[C@@H]21
- GI50 (LOX IMVI [1]; read-out: GI50): 4.3 µM
- CC50 (LOX IMVI [1]; [26]): 55.4 µM
- GI50 (LOX IMVI [1]; [27]): 4.27 µM
- CC50 (LOX IMVI [1]; [28]): 55 µM
- TGI (LOX IMVI [1]; read-out: Log10TGI (converted)): 20 µM
- TGI (LOX IMVI [1]; read-out: TGI): 19.8 µM
- Activity (LOX IMVI [2]): 89.75%
- Activity (SNB-19): 94%
- Activity (MCF7 [3]): 93.7%
- Activity (NCI-H522 [4]): 58.36%
- Activity (U-251 [5]): 18%
- Activity (OVCAR-8): 59%
- Activity (HCT-15 [6]): 95%
- GI50 (MCF7 [7]; read-out: GI50): 3.77 µM
- CC50 (MCF7 [7]; [26]): 63.9 µM
- GI50 (MCF7 [7]; [27]): 3.8 µM
- CC50 (MCF7 [7]; [28]): 64.6 µM
- TGI (MCF7 [7]; read-out: Log10TGI (converted)): 18.6 µM
- TGI (MCF7 [7]; read-out: TGI): 18.8 µM
- GI50 (TK-10 [8]; read-out: GI50): 8.93 µM
- CC50 (TK-10 [8]; [26]): 88.9 µM
- GI50 (TK-10 [8]; [27]): 8.91 µM
- CC50 (TK-10 [8]; [28]): 89.1 µM
- TGI (TK-10 [8]; read-out: Log10TGI (converted)): 28.8 µM
- TGI (TK-10 [8]; read-out: TGI): 29.1 µM
- Activity (SF-539 [9]): 91%
- Activity (UO-31 [10]): 42%
- Activity [11]: 67%
- Activity (CAKI-1): 96%
- Activity (BT-549): 112.93%
- Activity (NCI-H23 [12]): 34%
- Activity (RXF 393): 94%
- Activity (MDA-MB-468): 93%
- Activity (NCI/ADR-RES): 108.3%
- GI50 (NCI-H522 [13]; read-out: GI50): 3.13 µM
- CC50 (NCI-H522 [13]; [26]): 45.5 µM
- GI50 (NCI-H522 [13]; [27]): 3.16 µM
- CC50 (NCI-H522 [13]; [28]): 45.7 µM
- TGI (NCI-H522 [13]; read-out: Log10TGI (converted)): 17.4 µM
- TGI (NCI-H522 [13]; read-out: TGI): 17.4 µM
- GI50 (HCT-15 [14]; read-out: GI50): 4.38 µM
- CC50 (HCT-15 [14]; [26]): 51 µM
- GI50 (HCT-15 [14]; [27]): 4.37 µM
- CC50 (HCT-15 [14]; [28]): 51.3 µM
- TGI (HCT-15 [14]; read-out: Log10TGI (converted)): 18.6 µM
- TGI (HCT-15 [14]; read-out: TGI): 18.6 µM
- Activity (HT-29): 98%
- Activity (SN12C): 85%
- Activity (MDA-MB-231 [15]): 43%
- Activity (LOX IMVI [16]): 91%
- GI50 (NCI-H226 [17]; read-out: GI50): 3.82 µM
- CC50 (NCI-H226 [17]; [26]): 50.6 µM
- GI50 (NCI-H226 [17]; [27]): 3.8 µM
- CC50 (NCI-H226 [17]; [28]): 50.1 µM
- TGI (NCI-H226 [17]; read-out: Log10TGI (converted)): 19.1 µM
- TGI (NCI-H226 [17]; read-out: TGI): 18.9 µM
- Activity (MDA-MB-231 [18]): 89%
- Activity (SF-539 [19]): 43%
- Activity (COLO 205): 92%
- Activity (K562): 10%
- Activity (U-251 [20]): 94%
- Activity (TK-10 [21]): 113.66%
- Activity (ACHN): 96%
- Activity (SF-268): 87%
- Activity (T47D): 76%
- Activity (NCI-H23 [22]): 85%
- Activity (NCI-H226 [23]): 98.1%
- Activity (U-251 [24]): 80%
- Activity (OVCAR-3): 88%
- Activity (SK-OV-3): 100%
- Activity (OVCAR-5): 84%
- Activity (UO-31 [25]): 89%
- Activity (DU-145): 37%
